Reference: ChEMBL document CHEMBL5058577, “EUbOPEN Chemogenomics Library 2 (Multiplex)” (2022)

Tested on: Fibroblast
Assay: Multiplex assay against human fibroblast
Format: toxicity, cell-based
Method in brief: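 Live cells carried four stains from seeding: Hoechst33342, BioTracker Green Microtubule Cytoskeleton Dye, MitoTracker Red and Annexin V Alexa Fluor 680. They were imaged on a CQ1 microscope at 37°C and 5% CO2 after compound addition. Using CellPathfinder machine-learning gating, cells were split into Hoechst high-intensity objects or normal cells, normal cells into healthy, pyknosed or fragmented nuclei, and pyknosed cells into mitotic or apoptotic; tubulin, mitochondrial-mass and membrane-permeability phenotypes are per cents of healthy-nucleus cells.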

[1] = 12 h, 1 µM, compound concentration 1 uM, replicate 1
[2] = 12 h, 1 µM, compound concentration 1 uM, replicate 2
[3] = 12 h, 10 µM, compound concentration 10 uM, replicate 1
[4] = 12 h, 10 µM, compound concentration 10 uM, replicate 2
[5] = 24 h, 1 µM, compound concentration 1 uM, replicate 1
[6] = 24 h, 1 µM, compound concentration 1 uM, replicate 2
[7] = 24 h, 10 µM, compound concentration 10 uM, replicate 1
[8] = 24 h, 10 µM, compound concentration 10 uM, replicate 2
[9] = 48 h, 1 µM, compound concentration 1 uM, replicate 1
[10] = 48 h, 1 µM, compound concentration 1 uM, replicate 2
[11] = 48 h, 10 µM, compound concentration 10 uM, replicate 1
[12] = 48 h, 10 µM, compound concentration 10 uM, replicate 2

COc1cc(OC2CCN(C(C)=O)CC2)ccc1C(=O)N1CCC(N2C(=O)OCc3ccccc32)CC1
Population Apoptotic (%) [1]: 41% | Population Fragmented Nuclei (%) [1]: 12% | Population Healthy Nuclei (%) [1]: 64% | Population Hoechst High Intensity Objects (%) [1]: 5% | Population Membrane Permeable-Phenotype (%) [1]: 2% | Population Mitochondria Different-Phenotype (%) [1]: 5% | Population Mitotic Cells (%) [1]: 58% | Population Normal (%) [1]: 94% | Population Pyknosed Nuclei (%) [1]: 22% | Population Tubulin-Different-Phenotype (%) [1]: 32% | Total Cell Count [1]: 157 | Population Apoptotic (%) [2]: 40% | Population Fragmented Nuclei (%) [2]: 29% | Population Healthy Nuclei (%) [2]: 52% | Population Hoechst High Intensity Objects (%) [2]: 3% | Population Membrane Permeable-Phenotype (%) [2]: 0% | Population Mitochondria Different-Phenotype (%) [2]: 3% | Population Mitotic Cells (%) [2]: 59% | Population Normal (%) [2]: 96% | Population Pyknosed Nuclei (%) [2]: 17% | Population Tubulin-Different-Phenotype (%) [2]: 34% | Total Cell Count [2]: 159 | Population Apoptotic (%) [3]: 52% | Population Fragmented Nuclei (%) [3]: 10% | Population Healthy Nuclei (%) [3]: 73% | Population Hoechst High Intensity Objects (%) [3]: 3% | Population Membrane Permeable-Phenotype (%) [3]: 0% | Population Mitochondria Different-Phenotype (%) [3]: 6% | Population Mitotic Cells (%) [3]: 48% | Population Normal (%) [3]: 96% | Population Pyknosed Nuclei (%) [3]: 16% | Population Tubulin-Different-Phenotype (%) [3]: 54% | Total Cell Count [3]: 161 | Population Apoptotic (%) [4]: 37% | Population Fragmented Nuclei (%) [4]: 32% | Population Healthy Nuclei (%) [4]: 40% | Population Hoechst High Intensity Objects (%) [4]: 6% | Population Membrane Permeable-Phenotype (%) [4]: 2% | Population Mitochondria Different-Phenotype (%) [4]: 10% | Population Mitotic Cells (%) [4]: 62% | Population Normal (%) [4]: 93% | Population Pyknosed Nuclei (%) [4]: 28% | Population Tubulin-Different-Phenotype (%) [4]: 56% | Total Cell Count [4]: 134 | Population Apoptotic (%) [5]: 63% | Population Fragmented Nuclei (%) [5]: 19% | Population Healthy Nuclei (%) [5]: 63% | Population Hoechst High Intensity Objects (%) [5]: 1% | Population Membrane Permeable-Phenotype (%) [5]: 0% | Population Mitochondria Different-Phenotype (%) [5]: 4% | Population Mitotic Cells (%) [5]: 36% | Population Normal (%) [5]: 98% | Population Pyknosed Nuclei (%) [5]: 17% | Population Tubulin-Different-Phenotype (%) [5]: 32% | Total Cell Count [5]: 170 | Population Apoptotic (%) [6]: 48% | Population Fragmented Nuclei (%) [6]: 28% | Population Healthy Nuclei (%) [6]: 51% | Population Membrane Permeable-Phenotype (%) [6]: 5% | Population Mitochondria Different-Phenotype (%) [6]: 3% | Population Mitotic Cells (%) [6]: 51% | Population Pyknosed Nuclei (%) [6]: 19% | Population Tubulin-Different-Phenotype (%) [6]: 31% | Total Cell Count [6]: 155 | Population Apoptotic (%) [7]: 36% | Population Fragmented Nuclei (%) [7]: 13% | Population Healthy Nuclei (%) [7]: 74% | Population Hoechst High Intensity Objects (%) [7]: 7% | Population Membrane Permeable-Phenotype (%) [7]: 1% | Population Mitochondria Different-Phenotype (%) [7]: 7% | Population Mitotic Cells (%) [7]: 63% | Population Normal (%) [7]: 92% | Population Pyknosed Nuclei (%) [7]: 11% | Population Tubulin-Different-Phenotype (%) [7]: 39% | Total Cell Count [7]: 172 | Population Apoptotic (%) [8]: 43% | Population Fragmented Nuclei (%) [8]: 34% | Population Healthy Nuclei (%) [8]: 48% | Population Membrane Permeable-Phenotype (%) [8]: 3% | Population Mitochondria Different-Phenotype (%) [8]: 10% | Population Mitotic Cells (%) [8]: 56% | Population Pyknosed Nuclei (%) [8]: 17% | Population Tubulin-Different-Phenotype (%) [8]: 70% | Total Cell Count [8]: 145 | Population Apoptotic (%) [9]: 40% | Population Fragmented Nuclei (%) [9]: 14% | Population Healthy Nuclei (%) [9]: 70% | Population Hoechst High Intensity Objects (%) [9]: 7% | Population Membrane Permeable-Phenotype (%) [9]: 0% | Population Mitochondria Different-Phenotype (%) [9]: 5% | Population Mitotic Cells (%) [9]: 59% | Population Normal (%) [9]: 92% | Population Pyknosed Nuclei (%) [9]: 14% | Population Tubulin-Different-Phenotype (%) [9]: 35% | Total Cell Count [9]: 160 | Population Apoptotic (%) [10]: 58% | Population Fragmented Nuclei (%) [10]: 32% | Population Healthy Nuclei (%) [10]: 52% | Population Hoechst High Intensity Objects (%) [10]: 3% | Population Membrane Permeable-Phenotype (%) [10]: 4% | Population Mitochondria Different-Phenotype (%) [10]: 4% | Population Mitotic Cells (%) [10]: 41% | Population Normal (%) [10]: 96% | Population Pyknosed Nuclei (%) [10]: 15% | Population Tubulin-Different-Phenotype (%) [10]: 43% | Total Cell Count [10]: 163 | Population Apoptotic (%) [11]: 57% | Population Fragmented Nuclei (%) [11]: 10% | Population Healthy Nuclei (%) [11]: 79% | Population Hoechst High Intensity Objects (%) [11]: 5% | Population Membrane Permeable-Phenotype (%) [11]: 0% | Population Mitochondria Different-Phenotype (%) [11]: 13% | Population Mitotic Cells (%) [11]: 42% | Population Normal (%) [11]: 94% | Population Pyknosed Nuclei (%) [11]: 9% | Population Tubulin-Different-Phenotype (%) [11]: 51% | Total Cell Count [11]: 155 | Population Apoptotic (%) [12]: 56% | Population Fragmented Nuclei (%) [12]: 36% | Population Healthy Nuclei (%) [12]: 51% | Population Hoechst High Intensity Objects (%) [12]: 3% | Population Membrane Permeable-Phenotype (%) [12]: 3% | Population Mitochondria Different-Phenotype (%) [12]: 10% | Population Mitotic Cells (%) [12]: 43% | Population Normal (%) [12]: 96% | Population Pyknosed Nuclei (%) [12]: 12% | Population Tubulin-Different-Phenotype (%) [12]: 69% | Total Cell Count [12]: 134
